97 molecules from ChEMBL document CHEMBL4513216, “Probing the Open Global Health Chemical Diversity Library for Multistage-Active Starting Points for Next-Generation Antimalarials” (ACS Infect Dis, 2020) can be followed below.

The series in a line: Toxicity liver stage against HepG2, at 10uM. Format: cell-based. Also noted: test concentration 10 uM, cell line HepG2-A16-CD81EGFP. The note with it: human, HepG2-A16-CD81EGFP cells; read-out: INHIBITION
Put shortly:
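Uninfected HepG2-A16-CD81EGFP cells, 3 × 10^3 per well, 1536-well, plated on prespotted compound at 10 μM final, parasite-free screening media added to match infected plates; puromycin 10 μM positive, DMSO 0.5% negative; run in parallel with 48 h PbLuc assay at 37 °C, 5% CO2; viability by CellTiter-Glo luminescence, normalized to controls.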

Take `Cc1cc(=O)[nH]c(-n2nc(C)c(CCC(=O)NCC(C)C)c2C)n1`: the cytotoxicity at 10 µM came out at 2.28%.

With `CC(C)(C)n1cc(C(=O)O)c(-c2ccc(F)cc2F)n1`, the cytotoxicity at 10 µM was found to be 6.92%.

In the case of `Fc1ccccc1Oc1nccnc1C1CCN(C2CCOCC2)CC1`, the cytotoxicity at 10 µM is 13.9%.

As to `CSc1ccc2cc(CN(C)CCc3cn[nH]c3)c(=O)[nH]c2c1`, the cytotoxicity at 10 µM was -7.23%.

In the case of `CNS(=O)(=O)c1ccc(C(=O)NC2CCc3nc(C)cn3C2)o1` (configuration not stated), the cytotoxicity at 10 µM is -12.3%. With `CN(C)CCNCCC(c1ccccc1)C1CCOC(C)(C)C1` (configuration not stated), the cytotoxicity at 10 µM is -5.67%.

For the molecule `COc1ccc2c(ccn2CCC(=O)Nc2n[nH]c(CC(C)C)n2)c1`, the cytotoxicity at 10 µM worked out at 8.29%. As to `CCc1nnc2n1CCN(C(=O)CN(C)Cc1ccccc1)C2`, the cytotoxicity at 10 µM is -6.22%. Regarding `CN(Cc1c[nH]nc1-c1ccc(F)cc1F)Cc1nccn1C`, the cytotoxicity at 10 µM came out at 2.5%. Consider `CCOc1ccccc1C(=O)Nn1c(C)cc(C)cc1=O`, for which the cytotoxicity at 10 µM was -10.9%. Under `N#Cc1cccnc1NCCNC(=O)N1CCSCC1` stands -1.22%; under `Cc1nc(C)n(CC2CCCN(CCOc3ccc(C#N)cc3)C2)n1` (configuration not stated), -1.55%; under `CCn1nccc1CN(C)c1[nH]cnc2nc(C)nc1-2`, -7.97%. The result for `Cc1cnn(CC(C)NCC(=O)NCCOc2ccccc2)c1` (configuration not stated) reads 1.36%; that for `Cc1cc(-c2noc(C3CCS(=O)(=O)C3)n2)ccc1F` (configuration not stated), 8.22%; that for `CCOCC(=O)N(Cc1ccccn1)Cc1ccccc1C`, 3.21%. The result for `Cc1ncsc1-c1nc(CC2CCN(C)CC2)nn1Cc1ccccc1` reads 10.2%; that for `Cc1cc(C)cc(NC(=O)Cc2c(C)nc3c(c2C)c(=O)[nH]n3C)c1`, 10.6%. Take `CC(C)(C)c1ncc2c(n1)CN(c1cc(NCCO)nc(N)n1)C2`: the cytotoxicity at 10 µM was 3.5%. Turning to `COCC(=O)NC1CC2(CCN(CCN(C)C)CC2)c2ccccc21` (configuration not stated), the cytotoxicity at 10 µM was -113%. For `COCc1cn(C2CCN(C(=O)Cc3ccsc3)CC2)nn1`, the cytotoxicity at 10 µM was -4.2%. With `COc1ccc2c(C)nc(N3CCN([C@H]4CCCC[C@@H]4O)CC3)nc2c1`, the cytotoxicity at 10 µM was determined as 7.24%. In the case of `O=C(CN1C(=O)CCC1=O)N1CCOC2(CCOCC2)C1`, the cytotoxicity at 10 µM was 4.1%.

On to `c1ncn(CCNC2CCCN(Cc3noc(C4CC4)n3)C2)n1` (configuration not stated), for which the cytotoxicity at 10 µM was -2.77%. Regarding `C[C@@]1(O)CCN(Cc2cc[nH]n2)C[C@H]1Oc1cccc(F)c1`, the cytotoxicity at 10 µM is -6.86%. Take `CN1CC(=O)N(c2cnn(C)c2)CC12CCN(C(=O)c1ccsc1)C2` (configuration not stated): the cytotoxicity at 10 µM was -1.37%. Take `CNC(=O)[C@H]1C[C@@H]2CN(S(=O)(=O)c3ccc(C)cc3)C[C@@H]2N1C`: the cytotoxicity at 10 µM was -2.19%.

`COCc1ccc(C(=O)N2CCCN(C(=O)OCC(C)C)CC2)cc1`: the cytotoxicity at 10 µM amounted to 13.4%.

As to `Cn1cc(NS(=O)(=O)c2ccc(OC(F)(F)F)cc2)ccc1=O`, the cytotoxicity at 10 µM turned out to be 33.4%.

Turning to `CCc1nnc(SCC(=O)N2CCc3[nH]nc(C4CCC4)c3C2)o1`, the cytotoxicity at 10 µM was -5.22%. Take `CC(C(N)=O)N1CCN(c2ncc(Br)cn2)CC1` (configuration not stated): the cytotoxicity at 10 µM came out at 3.23%. Under `Cc1noc(C)c1CNC(=O)N1CCN(Cc2cscn2)CC1` stands -6.31%; under `Oc1cccc(-c2cc(C3CCN(Cc4cncnc4)C3)ccn2)c1` (configuration not stated), 5.06%. `CN1CCN(c2ccc(NCc3ccsc3)cn2)CC1`: the cytotoxicity at 10 µM was 2.97%. Regarding `Cc1cn2c(n1)CCC(NC(=O)c1csc(C(C)C)n1)C2` (configuration not stated), the cytotoxicity at 10 µM is -16.4%.

As for `CNS(=O)(=O)c1ccccc1N1CCN(C(=O)NC(C)C)CC1`, the cytotoxicity at 10 µM amounted to 9.44%. Take `Cc1cc(C(F)(F)F)nn1C(C)C(=O)NN1CCN(C)CC1` (configuration not stated): the cytotoxicity at 10 µM came to 20.4%.

As to `O=C(c1cnc(-c2ccco2)s1)N1CCCC1Cn1cccn1` (configuration not stated), the cytotoxicity at 10 µM is -1.08%. Regarding `CC(C)CNC(=O)Cn1ccc2ccccc21`, the cytotoxicity at 10 µM is -43.4%. For `COc1cc2nc3n(c(=O)c2cc1OC)CCN(C(=O)C1CCC1)CC3`, the cytotoxicity at 10 µM was -8.8%. For `Cn1nc2c(cc1=O)CN(CCOc1ccccc1C#N)CC2`, the cytotoxicity at 10 µM stood at 18%. `COc1cccc(OC2CN(C(=O)C3CCCN(C(=O)N(C)C)C3)C2)c1` (configuration not stated): the cytotoxicity at 10 µM was determined as 0.754%. For `COc1cc(N2CC[C@@H](O)[C@@H]2Cc2ccncc2)ncn1`, the cytotoxicity at 10 µM is -84.5%. Turning to `COC(=O)N1CCCC(C(=O)N(C)C)C1` (configuration not stated), the cytotoxicity at 10 µM is -5.87%.

Take `CC1(C)COCCN1C(=O)Cc1cc(Cl)c2c(c1)OCCO2`: the cytotoxicity at 10 µM was 1.54%. With `CCc1nc(CN2CCCC(NCc3cccc(C(N)=O)c3)C2)no1` (configuration not stated), the cytotoxicity at 10 µM is 1.56%. In the case of `CCNC(=O)NC(=O)CN(CC(C)O)c1ccccc1` (configuration not stated), the cytotoxicity at 10 µM is 1.32%. As to `COc1c(F)cc(CN2CCC3(CC2)CN(C)C(=O)O3)cc1Cl`, the cytotoxicity at 10 µM is 8.08%. On to `CCN1CCN(C2CCN(Cc3noc(C)n3)CC2)C1=O`, for which the cytotoxicity at 10 µM is -8.13%. Turning to `CCn1c(C2CCCN(Cc3nccn3CCOC)C2)nn(C)c1=O` (configuration not stated), the cytotoxicity at 10 µM turned out to be 7.3%.

On to `CCNC(=O)NC(=O)CNc1cccc(C(=O)c2ccccc2)c1`, for which the cytotoxicity at 10 µM turned out to be 3.18%. Under `O=C(CO)N1CCCC2(CCC(=O)N(CC3CC3)C2)C1` (configuration not stated) stands 5.75%. In the case of `Cc1noc(C)c1CNCC1CNc2ccnn2C1` (configuration not stated), the cytotoxicity at 10 µM is -2.72%. Under `O=C(O)c1ccccc1-c1ccc(CN2CCC(CO)C2)cc1` (configuration not stated) stands -14.6%. For the molecule `CC(CN1CCOC1=O)NC(=O)c1cccc(Cl)c1Cl` (configuration not stated), the cytotoxicity at 10 µM was -3.26%.

Turning to `O=C(O)c1ccc2[nH]cc(CN3CCCC3)c2c1`, the cytotoxicity at 10 µM is -2.66%. With `NC(=O)c1cc(-n2cc(-c3cccc(C(=O)O)c3)cn2)cs1`, the cytotoxicity at 10 µM was -0.387%.

For `Cc1nc(-c2nnc[nH]2)sc1C(=O)N1CCCC1Cn1cccn1` (configuration not stated), the cytotoxicity at 10 µM was 11.8%. Turning to `COCC1(NC(=O)Nc2nc(C)ns2)CCCC1`, the cytotoxicity at 10 µM stood at 0.512%.

With `CCCn1ccc(C(=O)N2CCOC(c3nc(-c4cccs4)no3)C2)n1` (configuration not stated), the cytotoxicity at 10 µM came out at 8.54%. Consider `Cc1sc2c(C3CCCN(C)C3)nc(C)n2c1C` (configuration not stated), for which the cytotoxicity at 10 µM was -26.9%.

Take `NC(=O)C1CCN(S(=O)(=O)c2cnn(-c3ccccc3)c2)C1` (configuration not stated): the cytotoxicity at 10 µM worked out at 7.68%. Take `CC(C(=O)Nc1cnn(CC(N)=O)c1)c1ccc(Cl)s1` (configuration not stated): the cytotoxicity at 10 µM was found to be 10.9%. Turning to `COc1ccc(OCCc2sc(C3(O)CCCNCC3)nc2C)cc1` (configuration not stated), the cytotoxicity at 10 µM was -14.9%. The result for `COCCN1CCN(CCCc2nnnn2-c2ccccc2)CC1` reads 5.04%; that for `Cc1cnc(-c2nc(C3CCN(Cc4ccccc4C)CC3)no2)cn1`, 4.08%; that for `CN(Cc1cc(-c2ccncc2)no1)C(=O)[C@@H]1CSCN1C`, -2.62%.

In the case of `Cn1ncc2c(=O)[nH]c(CN3CCc4ccccc4C3)nc21`, the cytotoxicity at 10 µM was -2.72%. With `CCn1c(CN(C)C(=O)c2ccc(N(C)C)nc2)nc2ccccc21`, the cytotoxicity at 10 µM is 0.0894%. Take `NC(=O)c1ccc(OCC(=O)NS(=O)(=O)c2ccc3c(c2)CCC3)cc1`: the cytotoxicity at 10 µM was -8.89%.

Consider `COc1ccc(CN2C[C@@H](CN(C)CCO)[C@@H](CO)C2)cc1Cl`, for which the cytotoxicity at 10 µM is -5.88%.

In the case of `CCc1nnc2n1CC(CNCc1nc(-c3ccsc3)no1)CC2` (configuration not stated), the cytotoxicity at 10 µM is -5.34%. Take `Cc1ccc(CC(=O)N2CCCn3nnc(Cn4cccn4)c3C2)cc1`: the cytotoxicity at 10 µM worked out at 9.58%.

Consider `CC1CN(C)c2ccccc2CN1CCn1cncn1` (configuration not stated), for which the cytotoxicity at 10 µM is -12.7%. Turning to `Cn1cccc1C(CNC(=O)c1ccc(F)cc1F)N1CCCCCC1` (configuration not stated), the cytotoxicity at 10 µM worked out at 2.19%. In the case of `CCOc1ccc(C2c3c(N)nc(SC)nc3N=C3COC(=O)C32)cc1` (configuration not stated), the cytotoxicity at 10 µM came to 30%. As to `CC(C)CNC(=O)[C@H]1C[C@H]2CN(C(=O)Nc3ccc(F)cc3)C[C@@H]1O2`, the cytotoxicity at 10 µM was 0.428%. Regarding `O=C(CCc1ccsc1)N1CCC(N2CCNC2=O)CC1`, the cytotoxicity at 10 µM is -0.546%. `O=C(CCc1ccccc1F)N1CCCC(OCc2cccnc2)C1` (configuration not stated): the cytotoxicity at 10 µM was -5.44%.

As to `Cc1cnc(CC2COCCN(C(=O)c3cncs3)C2)cn1` (configuration not stated), the cytotoxicity at 10 µM was found to be 3.65%. As to `Fc1cnc(N2CCC3(CC2)CN(Cc2cccs2)CCO3)nc1`, the cytotoxicity at 10 µM was 12.4%. In the case of `Cc1nc2cc(C(=O)N3C[C@@H](NS(C)(=O)=O)[C@H](C(C)C)C3)ccc2[nH]1`, the cytotoxicity at 10 µM is -4.47%.

`Cc1ccc(NC(=O)CN2CCCNC2=O)c(SC(F)(F)F)c1`: the cytotoxicity at 10 µM is -1.96%. As for `Cc1nn(C)cc1C(C)Nc1ncc(C(N)=O)cc1Cl` (configuration not stated), the cytotoxicity at 10 µM was 3.68%. `CN(Cc1ncc[nH]1)C(=O)C(C)(C)NC(=O)c1cccs1`: the cytotoxicity at 10 µM is 11.6%. Regarding `COCc1ncc(-c2nccn2CCn2cnnc2)cn1`, the cytotoxicity at 10 µM came out at 4.6%. Under `O=C1CC(N(C(=O)c2ccc(F)c(F)c2)C2CC2)C(=O)N1` (configuration not stated) stands 2.1%. Turning to `Cc1noc(C)c1CN(C)C(=O)NC1CCCN(S(C)(=O)=O)C1` (configuration not stated), the cytotoxicity at 10 µM is -13.9%. For the molecule `Cc1noc(C(C)C)c1C(=O)N1CCC(n2cccn2)CC1`, the cytotoxicity at 10 µM was -4.32%. Turning to `O=C(c1sccc1-n1cnnn1)N1CCCCC1`, the cytotoxicity at 10 µM came out at 6.56%.

As for `COCc1cc(CNC(=O)c2cccc3c2OCC3)n[nH]1`, the cytotoxicity at 10 µM was 8.97%. `c1cncc(-c2noc(CNc3ncnc4c3CCNCC4)n2)c1`: the cytotoxicity at 10 µM amounted to 3.18%. `O=C(O)C(c1cccc2c1OCC2)N1CCC(N2CCCC2)CC1` (configuration not stated): the cytotoxicity at 10 µM is 8.12%. `Cc1noc(C)c1CNS(=O)(=O)N(C)Cc1ccc(Cl)cc1`: the cytotoxicity at 10 µM was 11.2%. `CCc1nccn1C1CCCN(C(=O)CCc2nccs2)C1` (configuration not stated): the cytotoxicity at 10 µM is -14.3%. For `Cc1noc(C[C@@H]2COC[C@H]3CN(S(=O)(=O)C4CC4)C[C@@H]23)n1`, the cytotoxicity at 10 µM is 8.37%.

For the molecule `CS(=O)(=O)N1CCCC(c2cccc(-c3ccccc3F)n2)C1` (configuration not stated), the cytotoxicity at 10 µM is -3.81%.
